Results on six compounds are retold here after ChEMBL document CHEMBL1138267, “Identification of phosphinate dipeptide analog inhibitors directed against the Plasmodium falciparum M17 leucine aminopeptidase as lead antimalarial compounds” (J Med Chem, 2007).

Data set [1] relates to Plasmodium falciparum. Briefly: Antimalarial activity after 48 hrs against multidrug-resistant Plasmodium falciparum Dd2 by [3H]hypoxanthine uptake. The class given is functional, organism-based.
The subject of data set [2] is Plasmodium falciparum. Briefly: Antimalarial activity after 48 hrs against Plasmodium falciparum D10 by [3H]hypoxanthine uptake. The class given is functional, organism-based.
Data set [3] relates to Plasmodium falciparum. Briefly: Antimalarial activity after 48 hrs against drug-sensitive Plasmodium falciparum 3D7 by [3H]hypoxanthine uptake. The format is functional, organism-based.
The nature of data set [4]: Inhibition of Plasmodium falciparum recombinant M17 LAP. The method in brief:
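His-tagged PfLAP expressed in baculovirus-infected Sf9 cells and Ni-agarose purified. The enzyme was Co2+-activated (1 mM CoCl2, 50 mM Tris-HCl pH 8.0, 20 min) and H-Leu-NHMec hydrolysis was read at ex 370/em 460 nm, 37 °C. Ki came from Dixon plots of initial rates (26 nM enzyme, 2.5–100 µM substrate, 2.44–78.13 nM inhibitor). For time-dependent binding, Ki* came from steady-state progress curves (2 µM substrate, 19.53–312.5 nM).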

The subject of data set [5] is Plasmodium chabaudi. Briefly: Antimalarial activity against Plasmodium chabaudi chabaudi in C57BL/6J mice (Mus musculus) assessed as parasitemia on day 11 at 2 mg, intraperitoneally twice daily for 7 days. The format is functional.
Data set [6] has as its system Plasmodium chabaudi. Briefly: Antimalarial activity against Plasmodium chabaudi chabaudi in C57BL/6J mice (Mus musculus) assessed as reduction of parasitemia on day 11 at 2 mg, intraperitoneally twice daily for 7 days relative to control. Details: scale not given: the % may be the effect or the level left. The class given is functional.
Data set [7] concerns Mus musculus. Briefly: Toxicity in Plasmodium chabaudi chabaudi infected C57BL/6J mice (Mus musculus) at 2 mg, intraperitoneally twice daily after 7 days. The following applies: in vivo, ip, 168 h. The class given is organism-based.
Data set [8] relates to Mus musculus. Briefly: Toxicity in Plasmodium chabaudi chabaudi infected C57BL/6J mice (Mus musculus) at 0.1 mg, intraperitoneally twice daily after 4 days. The class given is organism-based. The following applies: in vivo, ip, 96 h.
In data set [9] the test system is Plasmodium chabaudi. Briefly: Antimalarial activity against Plasmodium chabaudi chabaudi in C57BL/6J mice (Mus musculus) assessed as parasitemia on day 8 at 2 mg, intraperitoneally twice daily for 7 days. The format is functional.
The subject of data set [10] is Plasmodium chabaudi. Briefly: Antimalarial activity against Plasmodium chabaudi chabaudi in C57BL/6J mice (Mus musculus) assessed as parasitemia on day 14 at 0.1 mg, intraperitoneally for 4 days. The class given is functional.

What is called IC50 is the midpoint of a concentration-inhibition curve. Broadly, the Ki is the equilibrium dissociation constant of an inhibitor or competing ligand from its target. With `CC(C)C[C@H](CP(=O)(O)[C@H](N)CC(C)C)C(=O)O`, the IC50 in data set [1], in data set [2] and in data set [3] was over 100 µM in each case. Moreover, the Ki in data set [4] came to 0.0973 µM.

For `N[C@H](CCc1ccccc1)P(=O)(O)C[C@@H](Cc1ccccc1)C(=O)O`, the IC50 came out at 20 µM in data set [1], 46 µM in [2] and 24 µM in [3]. The Ki in [4] was 0.0132 µM. Also, the Activity was 3.6% in [5], 92% in [6], “Non-toxic” in data set [7] and “Non-toxic” in [8].

As to `N[C@H](CCc1ccccc1)P(=O)(O)C[C@@H](Cc1ccc(O)cc1)C(=O)O`, the IC50 in data set [1] stood at 13 µM; in data set [2] it was 47 µM; in data set [3], 19 µM. Further, the Ki in [4] amounted to 0.0104 µM.

`N[C@H](CCc1ccccc1)P(=O)(O)CCC(=O)O`: the IC50 in data set [1], in data set [2] and in data set [3] was over 100 µM throughout. Besides, the Ki in data set [4] was found to be 0.525 µM.

As for `CC(C)C[C@H](NC(=O)[C@@H](O)[C@H](N)Cc1ccccc1)C(=O)O.Cl` [BESTATIN HYDROCHLORIDE], the results for the Activity in data set [9], in [7] and in data set [8] were 29.7%, “Non-toxic” and “Non-toxic”, respectively. In addition, the IC50 in data set [1] turned out to be 12 µM; in data set [2], 11 µM; in data set [3], 8 µM. In [4], the Ki came out at 0.025 µM.

In the case of `CCN(CC)CCCC(C)Nc1ccnc2cc(Cl)ccc12` (stereo not given) [CHLOROQUINE], the values for the Activity in data set [10], in data set [7] and in data set [8] were 6.9%, “Non-toxic” and “Non-toxic”, respectively.
